Reference: ChEMBL document CHEMBL1806443, “Novel imidazo[4,5-b]pyridine and triaza-benzo[c]fluorene derivatives: synthesis, antiproliferative activity and DNA binding studies” (Eur J Med Chem, 2011)
pIC50: −log10 of the molar value. The source made the active and inactive calls. The rule behind the calls is not given here.

Experiments:
MIA PaCa-2 [1] = assay: Cytostatic activity against human MIAPaCa2 cells at 1 to 10 uM after 72 hrs by MTT assay; format: functional, cell-based
Summary of the method: (§1)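 Monolayers in DMEM with 10% FBS, 2 mM L-glutamine, penicillin and streptomycin (37 °C, 5% CO2) were seeded at 3000–6000 cells/well on day 0. Five 10-fold dilutions (0.01–100 µM) were added, followed by 72-h incubation and MTT read-out. Absorbances were converted to percentage growth by the NIH formulae. Each point was run in quadruplicate in three experiments; ANOVA with Tukey test.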

Nucleic Acid [2] = assay: Binding affinity to calf thymus DNA assessed as UV/Vis spectral change at compound to DNA ratio of 0.24 by UV/Vis titrations; conditions: Bos taurus
Nucleic Acid [3] = assay: Binding affinity to calf thymus DNA assessed as change in melting temperature at compound to polynucleotide ratio of 0.1 by UV-VIS spectroscopic analysis; format: nucleic-acid assay; conditions: Bos taurus
Summary of the method: (§2)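 ct-DNA alone or with compound at set r = [compound]/[polynucleotide], in cacodylate buffer pH 7.0, I = 0.05 mol dm^-3. Absorbance at 260 nm followed against temperature, ligand absorbance subtracted, curves normalized. Tm is the transition midpoint, from the first-derivative maximum or by tangent method. ΔTm = Tm(complex) − Tm(free DNA), mean of ≥2 runs, error ±0.5 °C.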

MCF7 [4] = assay: Cytostatic activity against human MCF7 cells at 1 to 10 uM after 72 hrs by MTT assay; format: functional, cell-based; summary of the method: as §1
Nucleic Acid [5] = assay: Binding affinity to calf thymus DNA assessed as change in melting temperature at compound to polynucleotide ratio of 0.5 by UV-VIS spectroscopic analysis; format: nucleic-acid assay; conditions: Bos taurus; summary of the method: as §2
Nucleic Acid [6] = assay: Binding affinity to calf thymus DNA assessed as appearance of weak, negative induced CD band at > 300 nm wavelength by circular dichroism spectroscopy; format: nucleic-acid assay; conditions: Bos taurus
Summary of the method: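 CD spectra of ct-DNA (1.0 × 10^-5 mol dm^-3, as phosphate) titrated with compound at 25 °C. Sodium cacodylate buffer pH 7.0, I = 0.05 mol dm^-3, 1 cm quartz cuvette. DNA band (~274–275 nm) and induced bands above 300 nm followed versus r = [compound]/[ct-DNA].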

Nucleic Acid [7] = assay: Binding affinity to calf thymus DNA assessed as change in melting temperature at compound to polynucleotide ratio of 0.3 by UV-VIS spectroscopic analysis; format: nucleic-acid assay; conditions: Bos taurus; summary of the method: as §2
HEp-2 [8] = assay: Cytostatic activity against human Hep2 cells at 1 to 10 uM after 72 hrs by MTT assay; format: functional, cell-based; summary of the method: as §1
SK-BR-3 [9] = assay: Cytostatic activity against human SKBR3 cells at 1 to 10 uM after 72 hrs by MTT assay; format: functional, cell-based; summary of the method: as §1
Nucleic Acid [10] = assay: Binding affinity to calf thymus DNA assessed as change in melting temperature at compound to polynucleotide ratio of 0.2 by UV-VIS spectroscopic analysis; format: nucleic-acid assay; conditions: Bos taurus; summary of the method: as §2
Nucleic Acid [11] = assay: Binding affinity to calf thymus DNA assessed as hypochromic changes at 343 nm wavelength by UV-Vis spectrophotometric titrations; format: nucleic-acid assay; conditions: Bos taurus
Summary of the method: (§3)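 UV/Vis titration: aliquots of ct-DNA (concentration as phosphate) added to compound solution in sodium cacodylate buffer pH 7.0, I = 0.05 mol dm^-3, 1 cm quartz cuvettes. Hypochromism followed at band maxima. Compound absorbance linear up to 2.0 × 10^-5 mol dm^-3. Binding data fitted by the Scatchard equation.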

HeLa [12] = assay: Cytostatic activity against human HeLa cells at 1 to 10 uM after 72 hrs by MTT assay; format: functional, cell-based; summary of the method: as §1
Nucleic Acid [13] = assay: Binding affinity to calf thymus DNA assessed as hypochromic changes at 330 nm wavelength by UV-Vis spectrophotometric titrations; format: nucleic-acid assay; conditions: Bos taurus; summary of the method: as §3
SW-620 [14] = assay: Cytostatic activity against human SW620 cells at 1 to 10 uM after 72 hrs by MTT assay; format: functional, cell-based; summary of the method: as §1
HeLa [15] = assay: Antiproliferative activity against human HeLa cells after 72 hrs by MTT assay; format: functional, cell-based; conditions: Homo sapiens, HeLa, 72 h
Summary of the method: (§4)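 Monolayer cells in DMEM with 10% FBS, 2 mM L-glutamine, penicillin and streptomycin at 37 °C, 5% CO2. Seeded at 3000-6000 cells/well by doubling time on day 0. Five 10-fold dilutions (0.01–100 µM) were added and incubated 72 h. MTT read-out, converted to percentage growth. IC50 by linear regression between bracketing concentrations. Quadruplicate points, three independent experiments, ANOVA/Tukey p<0.05.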

SK-BR-3 [16] = assay: Cell cycle arrest in human SKBR3 cells assessed as accumulation at G1 phase at 5 uM after 24 hrs by propidium iodide staining based flow cytometeric analysis (reference value: 39.5 +/- 1.1%); format: functional
SK-BR-3 [17] = assay: Cell cycle arrest in human SKBR3 cells assessed as accumulation at G1 phase at 10 uM after 24 hrs by propidium iodide staining based flow cytometeric analysis (reference value: 39.5 +/- 1.1%); format: functional
MCF7 [18] = assay: Antiproliferative activity against human MCF7 cells after 72 hrs by MTT assay; format: functional, cell-based; conditions: Homo sapiens, MCF7, 72 h; summary of the method: as §4
WI-38 = assay: Antiproliferative activity against human WI38 cells after 72 hrs by MTT assay; format: cell-based; conditions: Homo sapiens, WI-38, 72 h; summary of the method: as §4
SK-BR-3 [19] = assay: Cell cycle arrest in human SKBR3 cells assessed as accumulation at G2/M phase at 50 uM after 24 hrs by propidium iodide staining based flow cytometeric analysis (reference value: 20.6 +/- 2.1%); format: functional
SK-BR-3 [20] = assay: Cell cycle arrest in human SKBR3 cells assessed as accumulation at S phase at 50 uM after 48 hrs by propidium iodide staining based flow cytometeric analysis (reference value: 40.6 +/- 4.9%); format: functional
SK-BR-3 [21] = assay: Cell cycle arrest in human SKBR3 cells assessed as accumulation at S phase at 5 uM after 24 hrs by propidium iodide staining based flow cytometeric analysis (reference value: 39.9 +/- 1.5%); format: functional
SK-BR-3 [22] = assay: Cell cycle arrest in human SKBR3 cells assessed as accumulation at subG1 phase at 5 uM after 24 hrs by propidium iodide staining based flow cytometeric analysis (reference value: 39 +/- 1.1%); format: functional
SK-BR-3 [23] = assay: Cell cycle arrest in human SKBR3 cells assessed as accumulation at subG1 phase at 50 uM after 48 hrs by propidium iodide staining based flow cytometeric analysis (reference value: 2.1 +/- 0.2%); format: functional
SW-620 [24] = assay: Antiproliferative activity against human SW620 cells after 72 hrs by MTT assay; format: functional, cell-based; conditions: Homo sapiens, SW-620, 72 h; summary of the method: as §4
SK-BR-3 [25] = assay: Antiproliferative activity against human SKBR3 cells after 72 hrs by MTT assay; format: functional, cell-based; conditions: Homo sapiens, SK-BR-3, 72 h; summary of the method: as §4
SK-BR-3 [26] = assay: Cell cycle arrest in human SKBR3 cells assessed as accumulation at G1 phase at 50 uM after 24 hrs by propidium iodide staining based flow cytometeric analysis (reference value: 39.5 +/- 1.1%); format: functional
SK-BR-3 [27] = assay: Cell cycle arrest in human SKBR3 cells assessed as accumulation at subG1 phase at 5 uM after 48 hrs by propidium iodide staining based flow cytometeric analysis (reference value: 2.1 +/- 0.2%); format: functional
SK-BR-3 [28] = assay: Cell cycle arrest in human SKBR3 cells assessed as accumulation at subG1 phase at 10 uM after 48 hrs by propidium iodide staining based flow cytometeric analysis (reference value: 2.1 +/- 0.2%); format: functional
SK-BR-3 [29] = assay: Cell cycle arrest in human SKBR3 cells assessed as accumulation at G2/M phase at 5 uM after 24 hrs by propidium iodide staining based flow cytometeric analysis (reference value: 20.6 +/- 2.1%); format: functional
SK-BR-3 [30] = assay: Cell cycle arrest in human SKBR3 cells assessed as accumulation at G2/M phase at 50 uM after 48 hrs by propidium iodide staining based flow cytometeric analysis (reference value: 34.7 +/- 3.3%); format: functional
SK-BR-3 [31] = assay: Cell cycle arrest in human SKBR3 cells assessed as accumulation at G1 phase at 10 uM after 48 hrs by propidium iodide staining based flow cytometeric analysis (reference value: 24.7 +/- 1.9%); format: functional
SK-BR-3 [32] = assay: Cell cycle arrest in human SKBR3 cells assessed as accumulation at S phase at 50 uM after 24 hrs by propidium iodide staining based flow cytometeric analysis (reference value: 39.9 +/- 1.5%); format: functional
SK-BR-3 [33] = assay: Cell cycle arrest in human SKBR3 cells assessed as accumulation at G2/M phase at 5 uM after 48 hrs by propidium iodide staining based flow cytometeric analysis (reference value: 34.7 +/- 3.3%); format: functional
SK-BR-3 [34] = assay: Cell cycle arrest in human SKBR3 cells assessed as accumulation at S phase at 10 uM after 24 hrs by propidium iodide staining based flow cytometeric analysis (reference value: 39.9 +/- 1.5%); format: functional
HEp-2 [35] = assay: Antiproliferative activity against human Hep2 cells after 72 hrs by MTT assay; format: functional, cell-based; conditions: Homo sapiens, HEp-2, 72 h; summary of the method: as §4
SK-BR-3 [36] = assay: Cell cycle arrest in human SKBR3 cells assessed as accumulation at S phase at 10 uM after 48 hrs by propidium iodide staining based flow cytometeric analysis (reference value: 40.6 +/- 4.9%); format: functional
SK-BR-3 [37] = assay: Cell cycle arrest in human SKBR3 cells assessed as accumulation at G2/M phase at 10 uM after 24 hrs by propidium iodide staining based flow cytometeric analysis (reference value: 20.6 +/- 2.1%); format: functional
SK-BR-3 [38] = assay: Cell cycle arrest in human SKBR3 cells assessed as accumulation at subG1 phase at 10 uM after 24 hrs by propidium iodide staining based flow cytometeric analysis (reference value: 39 +/- 1.1%); format: functional
SK-BR-3 [39] = assay: Cell cycle arrest in human SKBR3 cells assessed as accumulation at subG1 phase at 50 uM after 24 hrs by propidium iodide staining based flow cytometeric analysis (reference value: 39 +/- 1.1%); format: functional
SK-BR-3 [40] = assay: Cell cycle arrest in human SKBR3 cells assessed as accumulation at G1 phase at 50 uM after 48 hrs by propidium iodide staining based flow cytometeric analysis (reference value: 24.7 +/- 1.9%); format: functional
SK-BR-3 [41] = assay: Cell cycle arrest in human SKBR3 cells assessed as accumulation at S phase at 5 uM after 48 hrs by propidium iodide staining based flow cytometeric analysis (reference value: 40.6 +/- 4.9%); format: functional
SK-BR-3 [42] = assay: Cell cycle arrest in human SKBR3 cells assessed as accumulation at G2/M phase at 10 uM after 48 hrs by propidium iodide staining based flow cytometeric analysis (reference value: 34.7 +/- 3.3%); format: functional
SK-BR-3 [43] = assay: Cell cycle arrest in human SKBR3 cells assessed as accumulation at G1 phase at 5 uM after 48 hrs by propidium iodide staining based flow cytometeric analysis (reference value: 24.7 +/- 1.9%); format: functional
MIA PaCa-2 [44] = assay: Antiproliferative activity against human MIAPaCa2 cells after 72 hrs by MTT assay; format: functional, cell-based; conditions: Homo sapiens, MIA PaCa-2, 72 h; summary of the method: as §4

Nc1ccc2c(ccc3nc4ncccc4n32)c1 [listing 1 of 2 here]
Activity (MIA PaCa-2 [1]): Active
log Ks (Nucleic Acid [2]): 4.6
ΔTm (Nucleic Acid [3]): 0.7 °C
Activity (MCF7 [4]): Active
ΔTm (Nucleic Acid [5]): 1.3 °C
Activity (Nucleic Acid [6]): inactive
ΔTm (Nucleic Acid [7]): 0.2 °C
Activity (HEp-2 [8]): Active
Activity (SK-BR-3 [9]): Active
ΔTm (Nucleic Acid [10]): 1.4 °C
Activity (Nucleic Acid [11]): 18%
Activity (HeLa [12]): Active
Activity (Nucleic Acid [13]): 26%
Activity (SW-620 [14]): Active

Nc1ccc2c(ccc3nc4ncccc4n32)c1 [listing 2 of 2 here]
pIC50 (HeLa [15]): 4.36
Activity (SK-BR-3 [16]): 47.1%
Activity (SK-BR-3 [17]): 39.4%
pIC50 (MCF7 [18]): 4.14
pIC50 (WI-38): < 4.00
Activity (SK-BR-3 [19]): 18.7%
Activity (SK-BR-3 [20]): 47.6%
Activity (SK-BR-3 [21]): 35.1%
Activity (SK-BR-3 [22]): 35.7%
Activity (SK-BR-3 [23]): 3.1%
pIC50 (SW-620 [24]): 4.46
pIC50 (SK-BR-3 [25]): 5.53
Activity (SK-BR-3 [26]): 33.2%
Activity (SK-BR-3 [27]): 1.9%
Activity (SK-BR-3 [28]): 5.5%
Activity (SK-BR-3 [29]): 17.7%
Activity (SK-BR-3 [30]): 32.5%
Activity (SK-BR-3 [31]): 20.9%
Activity (SK-BR-3 [32]): 48.1%
Activity (SK-BR-3 [33]): 15.8%
Activity (SK-BR-3 [34]): 34.5%
pIC50 (HEp-2 [35]): 4.41
Activity (SK-BR-3 [36]): 64.2%
Activity (SK-BR-3 [37]): 26.1%
Activity (SK-BR-3 [38]): 45.8%
Activity (SK-BR-3 [39]): 50.2%
Activity (SK-BR-3 [40]): 19.9%
Activity (SK-BR-3 [41]): 59.8%
Activity (SK-BR-3 [42]): 14.8%
Activity (SK-BR-3 [43]): 24.4%
pIC50 (MIA PaCa-2 [44]): 4.32
